Screens from PubChem.
Only some compounds are listed: those with a hit (about 1.2% of all), similar ones and a draw of the others.
CaV13 FRET inh = Disruptors of the CACNA1D IQ motif to Ca2+-dependent inactivation inhibitor domain association, primary screening, Förster resonance energy transfer in intact living …. HEK cells, CFP/YFP FRET ICDI-IQ, plate reader, 10 min; percent FRET-ratio fall versus neutral wells. inhibition, % at 12.3 µM. 340,000 tested, 0.098% active. AID 743397;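 active means mean replicate inhibition of at least 30% and at least 1% of replicates passing that level; inconclusive means only one of the two criteria is met; inactive means neither criterion is met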;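 further: 0% = median of the neutral control wells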
RanGTP-Impb inh = disruptors of Ran-importin-beta complex formation – biochemical, FRET, CFP-Ran, YFP-importin-beta, homogeneous, primary screen; cell-free CFP-Ran/YFP-importin-beta FRET ratio; inhibition, % (no concentration beside the values); 300,000 tested, 1.1% active;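 active means more than half of the replicate wells show a fall in the fluorescence ratio signal beyond about 16%, limit read from the data, passing the limit was not always enough; inconclusive means exactly half of the replicate wells pass the set limit; inactive means fewer than half of replicates pass the limit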;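 further: 0% = DMSO wells and 100% = Ran loaded with GDP instead of GTP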
Runt-SMMHC FRET = inhibitors of human RUNX1 Runt domain binding to CBFb-SMMHC. Q01196+Q13951. Cerulean-Runt/Venus-CBFb-SMMHC FRET ratio 530/480, 1 h. inhibition, % at 20 µM. 220,000 tested, 0.74% active;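 active means mean inhibition across duplicate retests at 20 µM reaching about 50%, limit read from the data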;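 further: 0% = DMSO wells and 100% = wells with excess untagged CBFb-SMMHC; inhibitors lower the FRET ratio by blocking Runt binding to CBFb-SMMHC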
Target sequence (Q01196 whole entry, looked up, the tested form may be a part): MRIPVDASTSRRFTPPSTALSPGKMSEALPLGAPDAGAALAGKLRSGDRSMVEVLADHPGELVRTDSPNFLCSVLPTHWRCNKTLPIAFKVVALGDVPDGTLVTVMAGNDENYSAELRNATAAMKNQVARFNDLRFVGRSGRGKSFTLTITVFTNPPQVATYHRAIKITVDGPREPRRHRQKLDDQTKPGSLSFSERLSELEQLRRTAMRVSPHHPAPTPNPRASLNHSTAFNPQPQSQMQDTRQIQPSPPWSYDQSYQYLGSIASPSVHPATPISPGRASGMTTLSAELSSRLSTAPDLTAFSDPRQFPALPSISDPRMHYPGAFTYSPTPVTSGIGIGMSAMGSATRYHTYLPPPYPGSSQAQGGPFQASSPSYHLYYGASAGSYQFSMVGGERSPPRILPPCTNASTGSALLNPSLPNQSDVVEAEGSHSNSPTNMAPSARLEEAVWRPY
Target sequence (Q13951 whole entry, looked up, the tested form may be a part): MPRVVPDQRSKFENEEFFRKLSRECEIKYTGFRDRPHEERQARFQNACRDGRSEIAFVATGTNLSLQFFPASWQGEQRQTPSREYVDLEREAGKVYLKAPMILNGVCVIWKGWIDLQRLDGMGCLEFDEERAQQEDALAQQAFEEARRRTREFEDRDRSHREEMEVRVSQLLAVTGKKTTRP
Runt-CBFb FRET = Runt domain-CBFb interaction inhibition. Q01196+Q13951. Cerulean-Runt/Venus-CBFb FRET ratio 530/480, 1 h. inhibition, % at 20 µM. 220,000 tested, 0.46% active;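 active means inhibition over about 50% at 20 µM in the single-dose screen, limit read from the data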;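 further: 0% = DMSO wells and 100% = excess unlabeled CBFb competitor control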
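Assay system: Cerulean-Runt domain / Medium: Tris 50 mM pH 7.5, KCl, K2SO4, 0.01% BSA / Timing: protein complex preformed 1 h, compound exposure 1 h, room temperature, dark / Measured by: FRET, excitation 422 nm, emission at 530 and 480 nm / Evaluation: loss of energy transfer signal / Control set: 5 µM unlabeled CBFb as full-inhibition high control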
YIC FRET counter = counter-screen YIC FRET for RanGTP-importin-beta inhibitors. shares compounds with RanGTP-Impb inh. Purified YIC probe, intramolecular FRET ratio YFP/CFP. IC50, µM. 1,000 tested, 40% active;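 active means fitted half-maximal inhibitory concentration no more than tenfold above the top dose tested; inconclusive means flat fit with 30 to 70% activity, or poor fit; inactive means half-maximal concentration beyond tenfold above the top dose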
* = called active by the depositor; ? = inconclusive; · = not tested or not shown; + = active, no number.

SMILES	CaV13 FRET inh	RanGTP-Impb inh	Runt-SMMHC FRET	Runt-CBFb FRET	YIC FRET counter
O=c1cc(CN2CCN(Cc3ccccc3)CC2)c2ccc(O)cc2o1	-3	38*	·	·	10*
O=c1oc2cc(O)ccc2c2ccccc12	-5	0	-32	-3	·
CCOC(=O)C1=C(C)NC2=C(C(=O)C(C(=O)OCC)C(c3cccc(OC)c3)C2)C1c1ccccn1 (centres undefined)	·	26*	89*	35	21*
Cc1c(NC(=O)c2ccc([N+](=O)[O-])o2)cccc1-c1nc2ncccc2o1	-4	1	·	·	·
O=C(NNc1c2ccccc2nc2ccccc12)C(O)c1ccccc1 (centres undefined)	-1	34*	14	9	>50
O=C(CSCC(=O)NC1CC1)Nc1ccccc1	·	40*	-1	-1	>50
CCOC(=O)CSc1nnc(-c2cc(OC)c(OC)c(OC)c2)o1	3	3	-1	0	·
CCCc1[nH]nc2c1C(c1ccc(O)c(OC)c1)C(C#N)=C(N)O2 (centres undefined)	·	-1	4	2	·
O=Cc1ccc(/C=C2\c3ccccc3C(=O)N2c2ccccc2)o1	-6	·	·	·	·
CCN(C(=O)c1c(C)cc(=O)oc1C)c1ccc2c(c1)OCO2	-3	17*	-3	4	>50
O=C(c1ccc(F)cc1F)N1CCN(S(=O)(=O)c2ccc3c(c2)OCCO3)CC1	-2	·	·	·	·
CN(C)/C=C1\C(=O)Oc2ccccc2C1=O	-2	3	·	·	·
CC(C)CCN(CCC(C)C)CC(O)Cn1c2ccccc2c(=O)c2ccccc21 (centres undefined)	+	57*	82*	107*	3.7*
CCCCc1cc(-c2n[nH]c(=S)o2)c2ccccc2n1	-4	20*	·	·	>50
COC(=O)CCC(=O)OC1(C)C(=O)C=C2C=C(C3CC3)N(Cc3ccc(OC)cc3)C=C2C1=O (centres undefined)	-12	20*	21	17	20*
CC(=O)Nn1cnc2c(c1=O)C1(CCCC1)Cc1ccccc1-2	-5	·	3	0	·
CCOC(=O)C1=C(CC)OC(N)=C(C#N)C1c1ccc(OC)c(OC)c1OC (centres undefined)	-7	2	6	2	·
COCc1cc(=O)[nH]c(/N=C(\N)Nc2ccccc2C)n1	-5	2	1	1	·
COc1cc(F)ccc1-c1csc(C(NC(C)=O)c2ccc(F)c(F)c2)n1 (centres undefined)	-11	·	·	·	·
O=C(CCCO)NNc1c2ccccc2nc2ccccc12	2	25*	17	14	>50
Cc1c(NC(=O)C(C)OC(=O)c2cccc(S(=O)(=O)N3CCOCC3)c2)c(=O)n(-c2ccccc2)n1C (centres undefined)	-1	1	-4	0	·
CCCn1cnc2cc(NCc3ccc(Br)cc3)ccc21	-4	19*	·	·	>50
O[C@H]1C[C@H](c2ccccc2)N(Cc2cccs2)C[C@@H]1n1cc(-c2ccc(F)cc2)nn1	-3	·	·	·	·
NCCCCC(NC(=O)C1CCCN1C(=O)C1CSSCC(N)C(=O)NC(Cc2ccc(O)cc2)C(=O)NC(Cc2ccccc2)C(=O)NC(CCC(N)=O)C(=O)NC(CC(N)=O)C(=O)N1)C(=O)NCC(N)=O (centres undefined)	·	·	2	2	·
O=C(O)c1cccc(S(=O)(=O)Nc2ccc(Oc3ccccc3)cc2)c1	-6	·	·	·	·
SMILES	CaV13 FRET inh	RanGTP-Impb inh	Runt-SMMHC FRET	Runt-CBFb FRET	YIC FRET counter
COc1c(OC2OC(C(=O)O)C(O)C(O)C2O)cc(O)c2c(=O)cc(-c3ccccc3)oc12 (centres undefined)	-6	4	12	13	·
COc1cc2c(cc1OC)CN(Cc1cc(=O)oc3c(C)c(C)ccc13)CC2	-17	20*	-41	-17	>50
Cc1sc(NC(=O)c2oc3ccccc3c2C)c(C#N)c1C	-6	25*	-1	3	>50
Cc1ccc(-c2nc3cc(N)ccc3o2)cc1	-4	21*	-5	-2	>50
COc1ccc(N2C(=O)c3ccccc3NC2c2cccnc2)cc1 (centres undefined)	4	16*	3	0	>50
NC(=O)N/N=C/c1ccccc1OC(=O)c1cc2ccccc2oc1=O	-6	18*	·	·	>50
Fc1ccccc1N1CCN(c2nc3ccccc3n3nnnc23)CC1	-6	17*	22	13	27*
Cc1ccc(C(=O)NNC2CC(=O)N(c3ccc4c(c3)OCCO4)C2=O)cc1 (centres undefined)	-5	18*	4	·	>50
COc1ccc(CCNC(=O)c2cc3c(=O)n4cccc(C)c4nc3n(CCCN3CCOCC3)c2=N)cc1	-9	39*	·	·	4.4*
COC(=O)c1cc2c(=O)n3ccccc3nc2n(C)c1=N	·	·	42	13	·
O=C(COC(=O)Cc1ccccc1F)NC(=O)NC1CCCC1	-2	·	·	·	·
COc1ccc(OC)c(Nc2c3ccccc3nc3ccccc23)c1	-2	32*	·	·	>50
N#CC1=C(N)SC(N)=C(C#N)C1c1cccc(O)c1	2	22*	32	23	>50
CCS(=O)(=O)c1nc(S(=O)(=O)c2ccc(C)cc2)c(NCc2ccccn2)s1	-1	16*	-4	8	>50
S=C(NCc1ccccn1)Nc1ccc(Cl)cc1Cl	·	4	-4	0	·
Cc1ccc(C(=O)Nc2nnc(SCC(=O)N3CCCc4ccccc43)s2)cc1	-2	39*	1	1	>50
COc1ccc(Cc2nnc(NC(=O)C3CCN(C(=O)c4ccco4)CC3)s2)cc1	-3	0	·	·	·
NNc1nc2sc3c(c2c(=O)n1C1CCCCC1)CCN(Cc1ccccc1)C3	-5	28*	54*	74*	0.92*
CCn1nc(NS(=O)(=O)c2ccc([N+](=O)[O-])cc2)c2cc3cccc(C)c3nc21	-2	-1	·	·	·
Cc1cc(C)cc(NC(=O)NCC(O)COc2ccc([N+](=O)[O-])cc2)c1 (centres undefined)	3	1	-3	0	·
O=C(Nc1cccc(-c2nc3ccccc3s2)c1)c1cccs1	-4	25*	4	0	>50
N#CC1=C(N)OC2=C(CCc3ccccc32)C1c1ccccc1 (centres undefined)	-5	18*	38	35	>50
Cc1ccc(SCC(=O)OCC(=O)N(C)C2CCS(=O)(=O)C2)cc1C (centres undefined)	-5	·	·	·	·
Cn1c(C(=O)N2CCN(C(=O)c3ccco3)CC2)cc2c(=O)n3ccccc3nc21	-5	3	45	20	·
COC(=O)C1=C(N)Oc2cc(C)n(Cc3ccncc3)c(=O)c2C1c1cccnc1 (centres undefined)	-7	-3	·	·	·
Cc1ccc(S(=O)(=O)Nc2c(C)nn(C)c2C)cc1C	-4	·	·	·	·
Cn1c(NNC(=O)c2c(F)cccc2F)cc(=O)n(C)c1=O	-2	9	6	11	·
CCCCc1cc(=O)oc2c(C)c(OCC(=O)NCc3ccccn3)ccc12	-7	31*	·	·	>50
